Data on 3 compounds can be found in ChEMBL document CHEMBL1275566, “MexCD-OprJ multidrug efflux system of Pseudomonas aeruginosa: involvement in chlorhexidine resistance and induction by membrane-damaging agents dependent upon the AlgU stress response sigma factor” (2008).

For assay [1], the system named is Pseudomonas aeruginosa. Put plainly: Induction of mexCD-oprJ expression in Pseudomonas aeruginosa PAO1 K767 at 3 ug/ml after 2.5 hrs by semiquantitative RT-PCR. It counts as functional, organism-based.
The test system of assay [2] is Pseudomonas aeruginosa. The assay can be described thus: Induction of mexCD-oprJ expression in Pseudomonas aeruginosa PAO1 K767 at 2.5 ug/ml after 2.5 hrs by semiquantitative RT-PCR. The format is functional, organism-based.
For assay [3], the system named is Pseudomonas aeruginosa. The assay can be described thus: Induction of mexCD-oprJ expression in mexB and mexXY deficient and AlgU-positive Pseudomonas aeruginosa K1542 at 2.5 ug/ml by semiquantitative RT-PCR. The format is functional, organism-based.
Assay [4] relates to Pseudomonas aeruginosa. The assay can be described thus: Induction of mexCD-oprJ expression in mexB and mexXY deficient and AlgU-negative Pseudomonas aeruginosa K2897 at 0.33 ug/ml by semiquantitative RT-PCR. It counts as functional, organism-based.
The subject of assay [5] is Pseudomonas aeruginosa. Put plainly: Induction of mexCD-oprJ expression in AlgU and NfxB-positive Pseudomonas aeruginosa K767. It counts as functional, organism-based.
For assay [6], the system named is Pseudomonas aeruginosa. The assay can be described thus: Induction of mexCD-oprJ expression in AlgU-positive and NfxB-negative Pseudomonas aeruginosa K1536. It counts as functional, organism-based.
Assay [7] relates to Pseudomonas aeruginosa. The assay can be described thus: Induction of mexCD-oprJ expression in Pseudomonas aeruginosa K2895 harboring plasmid pMMB206. The format is functional, organism-based.
For assay [8], the system named is Pseudomonas aeruginosa. The assay can be described thus: Induction of mexCD-oprJ expression in Pseudomonas aeruginosa K2895 harboring plasmid pMMB206 carrying AlgU gene. The format is functional, organism-based.
Assay [9] relates to Pseudomonas aeruginosa. The assay can be described thus: Antimicrobial activity against CDJ and AlgU-positive Pseudomonas aeruginosa K1542. The format is functional.
Assay [10] concerns Pseudomonas aeruginosa. The assay can be described thus: Antimicrobial activity against CDJ-negative and AlgU-positive Pseudomonas aeruginosa K2896. The format is functional.
Assay [11] has as its system Pseudomonas aeruginosa. The assay can be described thus: Antimicrobial activity against CDJ-positive and AlgU-negative Pseudomonas aeruginosa K2897. The format is functional. Summed up: (§1)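 Broth susceptibility testing of P. aeruginosa strains in LB at 37°C. Strains are defined by mexCD-oprJ status (CDJ+ means present and CHX-inducible but not expressed untreated; CDJ− means deleted) and by algU status.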

The subject of assay [12] is Pseudomonas aeruginosa. The assay can be described thus: Antimicrobial activity against CDJ and AlgU-negative Pseudomonas aeruginosa K2898. It counts as functional. The method in brief: as §1
Assay [13] concerns Pseudomonas aeruginosa. The assay can be described thus: Antimicrobial activity against CDJ and AlgU-positive Pseudomonas aeruginosa K767. It counts as functional.
The subject of assay [14] is Pseudomonas aeruginosa. Put plainly: Antimicrobial activity against CDJ-negative and AlgU-positive Pseudomonas aeruginosa K1521. It counts as functional. The method in brief:
as §1

For assay [15], the system named is Pseudomonas aeruginosa. The assay can be described thus: Antimicrobial activity against CDJ-positive and AlgU-negative Pseudomonas aeruginosa K2443. The format is functional.
Assay [16] relates to Pseudomonas aeruginosa. The assay can be described thus: Antimicrobial activity against CDJ-positive and AlgU-negative Pseudomonas aeruginosa K2443 harboring plasmid pMMB206. It counts as functional.
Assay [17] has as its system Pseudomonas aeruginosa. Put plainly: Antimicrobial activity against CDJ-positive and AlgU-negative Pseudomonas aeruginosa K2443 harboring plasmid pMMB206 carrying AlgU gene. It counts as functional.
Assay [18] concerns Pseudomonas aeruginosa. The assay can be described thus: Antimicrobial activity against NfxB-negative and AlgU-positive Pseudomonas aeruginosa K1536. It counts as functional.
Assay [19] has as its system Pseudomonas aeruginosa. Put plainly: Antimicrobial activity against NfxB- and AlgU-negative Pseudomonas aeruginosa K2895. It counts as functional.
For assay [20], the system named is Pseudomonas aeruginosa. Put plainly: Antimicrobial activity against NfxB- and AlgU-negative Pseudomonas aeruginosa K2895 harboring plasmid pMMB206. The format is functional.
Assay [21] concerns Pseudomonas aeruginosa. Put plainly: Antimicrobial activity against NfxB-and AglU-negative Pseudomonas aeruginosa K2895 harboring plasmid pMMB206 carrying AlgU gene. The format is functional.
Assay [22] has as its system Pseudomonas aeruginosa. The assay can be described thus: Antimicrobial activity against CDJ -positive Pseudomonas aeruginosa K2889. The format is functional. Summed up:
as §1

Assay [23] has as its system Pseudomonas aeruginosa. Put plainly: Antimicrobial activity against CDJ -negative Pseudomonas aeruginosa K2891. The format is functional.
The subject of assay [24] is Pseudomonas aeruginosa. Put plainly: Induction of PmexCD-oprJ-lacZ expression in Pseudomonas aeruginosa K2899 at 1.25 ug/ml by beta-galactosidase reporter assay. The format is functional, organism-based. (Reporter assays use an easily measured gene product as a stand-in for the process of interest.)
For assay [25], the system named is Pseudomonas aeruginosa. Put plainly: Induction of PmexCD-oprJ-lacZ expression in AlgU-negative Pseudomonas aeruginosa K2901 at 0.16 ug/ml by beta-galactosidase reporter assay. The format is functional, organism-based.
The test system of assay [26] is Pseudomonas aeruginosa. The assay can be described thus: Induction of PmexCD-oprJ-lacZ expression in Pseudomonas aeruginosa K2899 at 0.125 ug/ml by beta-galactosidase reporter assay. It counts as functional, organism-based.
For assay [27], the system named is Pseudomonas aeruginosa. The assay can be described thus: Induction of PmexCD-oprJ-lacZ expression in AlgU-negative Pseudomonas aeruginosa K2901 at 0.125 ug/ml by beta-galactosidase reporter assay. It counts as functional, organism-based.
Assay [28] has as its system Pseudomonas aeruginosa. The assay can be described thus: Induction of PmexCD-oprJ-lacZ expression in Pseudomonas aeruginosa K2899 at 3.1 ug/ml by beta-galactosidase reporter assay. It counts as functional, organism-based.
Assay [29] relates to Pseudomonas aeruginosa. Put plainly: Induction of PmexCD-oprJ-lacZ expression in AlgU-negative Pseudomonas aeruginosa K2901 at 3.1 ug/ml by beta-galactosidase reporter assay. It counts as functional, organism-based.
For assay [30], the system named is Pseudomonas aeruginosa. Put plainly: Induction of PmexCD-oprJ-lacZ expression in Pseudomonas aeruginosa K2899 at 15 ug/ml by beta-galactosidase reporter assay. It counts as functional, organism-based.
Assay [31] deals with Pseudomonas aeruginosa. The assay can be described thus: Induction of PmexCD-oprJ-lacZ expression in AlgU-negative Pseudomonas aeruginosa K2901 at 15 ug/ml by beta-galactosidase reporter assay. The format is functional, organism-based.
The test system of assay [32] is Pseudomonas aeruginosa. Put plainly: Induction of PmexCD-oprJ-lacZ expression in Pseudomonas aeruginosa K2899 at 11.6 ug/ml by beta-galactosidase reporter assay. The format is functional, organism-based.
Assay [33] has as its system Pseudomonas aeruginosa. Put plainly: Induction of PmexCD-oprJ-lacZ expression in AlgU-negative Pseudomonas aeruginosa K2901 at 11.6 ug/ml by beta-galactosidase reporter assay. It counts as functional, organism-based.
Assay [34] has as its system Pseudomonas aeruginosa. Put plainly: Induction of PmexCD-oprJ-lacZ expression in Pseudomonas aeruginosa K2899 at 8 ug/ml by beta-galactosidase reporter assay. The format is functional, organism-based.
For assay [35], the system named is Pseudomonas aeruginosa. Put plainly: Induction of PmexCD-oprJ-lacZ expression in AlgU-negative Pseudomonas aeruginosa K2901 at 8 ug/ml by beta-galactosidase reporter assay. It counts as functional, organism-based.
Assay [36] relates to Pseudomonas aeruginosa. Put plainly: Induction of PmexCD-oprJ-lacZ expression in Pseudomonas aeruginosa K2899 at 16 ug/ml by beta-galactosidase reporter assay. It counts as functional, organism-based.
Assay [37] deals with Pseudomonas aeruginosa. Put plainly: Induction of PmexCD-oprJ-lacZ expression in AlgU-negative Pseudomonas aeruginosa K2901 at 16 ug/ml by beta-galactosidase reporter assay. It counts as functional, organism-based.
Assay [38] deals with Pseudomonas aeruginosa. Put plainly: Induction of mexCD-oprJ expression in AlgU-negative and NfxB-negative Pseudomonas aeruginosa K2895.
Assay [39] deals with Pseudomonas aeruginosa. The assay can be described thus: Induction of mexCD-oprJ expression in Pseudomonas aeruginosa PAO1 K767 at 100 ug/ml after 2.5 hrs by semiquantitative RT-PCR. It counts as functional, organism-based.

Values after ≈ are worked out from the molar mass of the structure shown. Active and inactive are the calls of the source. The calls are words filed in the database; no cut-off is given here.

As to `CCCCC(CC)CNC(=N)NC(=N)NCCCCCCNC(=N)NC(=N)NCC(CC)CCCC` (centres undefined), in [1], the result was Active.

In the case of `N=C(NCCCCCCNC(=N)NC(=N)Nc1ccc(Cl)cc1)NC(=N)Nc1ccc(Cl)cc1` [CHLORHEXIDINE], the result in assay [2], in assay [3], in assay [4], in [5], in [6] and in [7] was Active. In addition, the result in assay [8], in assay [24], in assay [25], in [26], in [27] and in assay [28] was Active. For the same compound, the result in assay [29], in assay [30], in assay [31], in [32], in assay [33] and in [34] was Active. Further, the result in assay [35], in assay [36], in assay [37] and in [38] was Active. In addition, the MIC turned out to be 10 µg/mL (≈ 19.8 µM) in [9]; 2.5 µg/mL (≈ 4.95 µM) in assay [10]; 1.25 µg/mL (≈ 2.47 µM) in assay [11]; 0.625 µg/mL (≈ 1.24 µM) in assay [12]; 10 µg/mL (≈ 19.8 µM) in assay [13]; 5 µg/mL (≈ 9.89 µM) in assay [14]. The MIC in [15] stood at 2.5 µg/mL (≈ 4.95 µM); in assay [16] it was 2.5 µg/mL (≈ 4.95 µM); in assay [17] it was 10 µg/mL (≈ 19.8 µM); in assay [18], 20 µg/mL (≈ 39.6 µM); in assay [19], 2.5 µg/mL (≈ 4.95 µM); in assay [20] it was 2.5 µg/mL (≈ 4.95 µM). In addition, the MIC in [21] is 20 µg/mL (≈ 39.6 µM); in [22], more than 50 µg/mL; in [23] it was 10 µg/mL (≈ 19.8 µM).

As for CETRIMIDE, in [39], the outcome was Active.

In general, MIC refers to the lowest concentration that inhibits growth of the organism.
